High-throughput results: PubChem, The Scripps Research Institute Molecular Screening Center
Shown are actives, neighbours in structure and some others; about 3.9% of the full set was active somewhere.
TAAR1 antagonist: antagonists of human TAAR1; Q96RJ0; CHO RD-HGA16 TAAR1, Fluo-8 calcium fluorescence, antagonist; 1.5% of 360,000 active; inhibition, % at 3 µM;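 active = inhibition above a per-plate cutoff, the mean inhibition of test compounds on that plate plus 3 SD, cut at about 49% in these data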;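 also: 0% = DMSO plus EC80 beta-PEA response and 100% = DMSO alone without agonist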
Target sequence (Q96RJ0 whole entry, looked up): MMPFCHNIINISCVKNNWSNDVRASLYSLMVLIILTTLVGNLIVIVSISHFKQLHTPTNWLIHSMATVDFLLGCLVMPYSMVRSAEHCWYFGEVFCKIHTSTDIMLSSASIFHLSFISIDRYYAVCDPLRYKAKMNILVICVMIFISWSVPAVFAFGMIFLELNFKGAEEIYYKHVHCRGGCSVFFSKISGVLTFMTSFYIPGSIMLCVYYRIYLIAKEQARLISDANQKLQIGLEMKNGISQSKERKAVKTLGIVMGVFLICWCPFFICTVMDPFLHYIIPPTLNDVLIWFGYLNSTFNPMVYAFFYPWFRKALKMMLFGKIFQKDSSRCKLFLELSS
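Test system: RD-HGA16 CHO cells with stable hTAAR1 and Gα16 / Probe or stimulus: EC80 β-phenethylamine stimulus / Times: seeding 17-24 h prior, 75-min 37 °C, 30-min RT dye loading / Detection: Fluo-8 calcium-sensitive fluorescence / Read-out basis: % inhibition scaled between DMSO and EC80 PEA controls / Repeats: singlicate, one well per test compound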
CHO parental Ca: counter-screen for OX1R antagonists: effect in parental CHO cells; inhibition, % at 5.6 µM; parental CHO-K1, ATP-induced calcium, Fluo-8 fluorescence; 0.63% of 330,000 active;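 active = inhibition above that plate's mean sample inhibition plus 3 SD, cut at about 26% in these data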;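 also: 0% = ATP-challenged DMSO wells and 100% = DMSO wells without ATP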
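Assay system: untransfected parental CHO cell line. Also added: ATP agonist challenge. Dosing: one dose, 5.6 µM nominal. Measured by: Fluo-8 fluorescence. Read-out: % inhibition. Benchmarks: ATP wells versus no-ATP DMSO wells. Repeats: no replicates.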
TAAR1 ag: agonists of human TAAR1; Q96RJ0; CHO RD-HGA16 TAAR1, Fluo-8 calcium fluorescence; vehicle wells 0%, saturating PEA agonist 100%; activation, % at 3 µM; 0.99% of 360,000 active;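 active = activation above the mean activation of all test compounds in the run plus 3 SD, cut at about 38% in these data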
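Test system: RD-HGA16 (CHO) cells co-expressing Gα16 and hTAAR1; dosing: one-point dosing at 3 µM (nominal); timing: 17-24 h seeding, 75 min 37 °C dye, 30 min RT; signal: kinetic Fluo-8 calcium fluorescence; read-out basis: % activation relative to PEA EC100 response; controls: DMSO and PEA EC100; replicates: n 1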
OX1R antag-1: blocks the human orexin 1 receptor; 0.43% of 330,000 active; CHO/OX1R cells, Fluo-8 calcium fluorescence, orexin A; inhibition, % at 5 µM; O43613;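 active = inhibition above its plate's threshold, mean inhibition of all tested compounds on the plate plus 3 SD, cut at about 37% in these data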;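 also: 0% = orexin A challenge wells and 100% = SB-334867-A antagonist wells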
Target sequence (O43613 whole entry, looked up): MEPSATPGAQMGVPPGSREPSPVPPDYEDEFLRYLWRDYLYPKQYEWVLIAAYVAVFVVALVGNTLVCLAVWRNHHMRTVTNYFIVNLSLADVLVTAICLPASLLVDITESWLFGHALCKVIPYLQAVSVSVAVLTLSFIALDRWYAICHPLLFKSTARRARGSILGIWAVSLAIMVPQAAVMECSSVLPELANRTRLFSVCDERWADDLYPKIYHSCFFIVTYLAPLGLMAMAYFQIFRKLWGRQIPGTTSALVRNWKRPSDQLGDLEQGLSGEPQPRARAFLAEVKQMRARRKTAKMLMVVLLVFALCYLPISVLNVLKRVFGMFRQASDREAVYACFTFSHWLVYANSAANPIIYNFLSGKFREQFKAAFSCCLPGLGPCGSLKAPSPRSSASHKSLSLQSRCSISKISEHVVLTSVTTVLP
OX1R antag-2: OX1R (human) antagonism; OX1R-expressing cells, FRET antagonist read-out; O43613; inhibition, % at 6.6 µM; 1.8% of 330,000 active; AID 485270; in the data active = inhibition mostly above about 38%, no sharp cut-off; inactive = mostly below about 40%;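 also: 0% = agonist challenge alone and 100% = reference antagonist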
nonsel antag count: nonselective antagonist in TAAR1 antagonist counter-screen. inhibition, % at 3 µM. shares compounds with TAAR1 antagonist. 77% of 2,400 active. counterscreen cell line, calcium fluorescence, antagonist mode; in the data active = inhibition above about 22%;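 also: CHO-Ga16 host cells stimulated with ATP at an EC80 level; 0% = agonist EC80 plus vehicle and 100% = vehicle without agonist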
TAAR1 antag conf: confirmation of human TAAR1 antagonists; shares compounds with TAAR1 antagonist; TAAR1-expressing cells, fluorescence antagonist read-out; inhibition, % at 3 µM; 40% of 2,400 active; AID 651785; in the data active = inhibition above about 49%;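 also: CHO-Ga16 host cells challenged with agonist PEA near its EC80; 0% = agonist at EC80 plus vehicle and 100% = vehicle with no agonist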
Ga16 ag counter: nonselective Ga16 agonist in TAAR1 antagonist counter-screen; 18% of 2,400 active; activation, % at 3 µM; shares compounds with TAAR1 antagonist; AID 651953; Ga16-expressing cells, calcium fluorescence, agonist counterscreen; in the data active = activation above about 12%;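 also: 0% = vehicle wells and 100% = saturating stimulus response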
TAAR1 ag counter: activates human TAAR1 in antagonist counter-screen. activation, % at 3 µM. shares compounds with TAAR1 antagonist. 2% of 2,400 active. hTAAR1 cell line, fluorescence activation, agonist mode; in the data active = activation above about 37%;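 also: CHO cells stably expressing TAAR1 with calcium dye readout; 0% = DMSO vehicle and 100% = full agonist response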
* hit, by the source's call; . = no result shown; ! = a repeat was not active.

SMILES	TAAR1 antagonist	CHO parental Ca	TAAR1 ag	OX1R antag-1	OX1R antag-2	nonsel antag count	TAAR1 antag conf	Ga16 ag counter	TAAR1 ag counter
Cn1cccc1/C=N/NC(=O)Cn1cnc2ccccc21	-14.9	-9.2	34.1	-11.0	28.7	.	.	.	.
O=C(COC(=O)c1ccccc1C(=O)c1ccccc1)Nc1ccc(SC(F)F)cc1	18.5	-15.2	2.0	-4.0	10.8	.	.	.	.
Cc1cc(=O)oc2cc(OC(=O)c3ccccc3)ccc12	-14.8	-16.7	0.5	-21.1	9.8	.	.	.	.
O=C(Nc1cccc(/C=C/c2nc3ccccc3c(=O)[nH]2)c1)c1ccccc1Cl	67.8*	-10.1	9.7	-24.1	31.4	30.2*	48.4	11.8*	5.1
CCOC(=O)N1CCN(C(=O)CNC(=O)c2nn(-c3ccc(OC)c(OC)c3)c(=O)c3ccccc23)CC1	33.5	-17.9	10.4	-13.9	7.6	.	.	.	.
C[C@H]1CNC(=O)c2c(C(=O)Nc3ccc(CNC(=O)OC(C)(C)C)cc3)ncn21	54.8*	.	14.0	.	.	34.2*	45.7	8.6	4.7
CCO[C@@H]1OC(C(=O)Nc2ccccc2)=C[C@H](c2ccc3c(c2)OCO3)[C@H]1CCCO	49.3*	-3.4	19.4	-24.9	15.2	19.0	24.6	6.3	6.7
N#CCS(=O)(=O)c1cccc[n+]1[O-]	-10.9	.	3.2	.	.	.	.	.	.
Cc1ccccc1-c1nc2sc3c(c2c(=O)n1N)CCCC3	-4.9	-37.0	7.3	-27.1	20.0	.	.	.	.
CC(=O)Nc1ccc(C(=O)Nc2cccc(S(=O)(=O)N(C)c3ccccc3)c2)cc1	52.1*	-18.9	18.2	-4.9	8.0	32.7*	44.5	8.8	5.3
NS(=O)(=O)c1ccc(CCNC(=O)c2ccc3ccccc3n2)cc1	-19.9	-5.5	4.2	-2.0	7.9	.	.	.	.
CCCCNc1c(-c2cccc(SC(C)CC)c2)nc2ccc(Cl)cn12 (stereo unspecified)	56.5*!	-20.0	9.4	-14.0	16.8	19.1	27.3	4.1	5.6
CC(C)(C)c1ccc(C(=O)N2CCC(=O)N([C@H](COCc3ccccc3)Cc3ccccc3)CC2)cc1	71.2*	.	8.1	.	.	27.3*	50.2*	7.7	8.8
Cc1cc(NC(=O)c2cccnc2)ccc1NC(=O)c1cc2ccccc2o1	56.7*	-11.3	31.7	-12.0	9.4	22.1*	44.0	10.2	37.1
CC1CCCCC1NC(=O)c1ccc(-n2cncn2)cc1 (stereo unspecified)	92.9*	-9.7	-2.9	3.1	8.0	12.7	4.9	7.6	5.4
NC(=O)c1nsc(C(=O)N(c2ccc(F)cc2)C(C(=O)NCC2CCCO2)c2ccc3ncccc3c2)c1N (stereo unspecified)	49.4*	-13.1	12.9	-13.6	32.6	24.7*	33.1	6.2	5.6
Cc1[nH]c(=O)[nH]c(=O)c1CCSSCCc1c(C)[nH]c(=O)[nH]c1=O	-18.8	.	2.6	.	.	.	.	.	.
CC(C)(C)OC(=O)N1CCC(NC(=O)c2nc[nH]c2C(=O)NCC(=O)OCc2ccccc2)CC1	69.9*	-4.2	24.8	-0.7	11.6	31.1*	59.2*	11.0	14.0
COc1cc(NC(=O)c2ccc(-c3ccc(F)c(F)c3)c3ccoc23)cc(OC)c1OC	15.7	.	-1.0	.	.	.	.	.	.
CCOc1ccc(NC(=O)CC(=O)Nc2ccc(OCC)cc2)cc1	1.9	3.8	-1.7	3.6	0.8	.	.	.	.
CN(CC(=O)Nc1sccc1C(N)=O)S(=O)(=O)c1ccc(Cl)cc1	-5.2	-15.2	6.7	-14.2	0.4	.	.	.	.
CC[C@@H](C)[C@@H](C(=O)N1CCN(C(=O)OC(C)(C)C)CC1)n1cc(CCCCNC(=O)OC(C)(C)C)nn1	68.9*	-14.7	25.2	-13.1	32.4	42.1*	61.1*	12.8*	13.0
COc1ccccc1N(C)S(=O)(=O)c1ccc(C(=O)OC(C)C(=O)NCc2ccc3c(c2)OCO3)cc1 (stereo unspecified)	55.8*	-3.5	21.1	-7.4	6.2	35.6*	55.9*	11.7*	12.4
O=C(CCc1nc(-c2ccccc2)no1)NCCc1ccccc1	.	-13.9	.	-13.3	18.0	.	.	.	.
CCCCNc1c(-c2ccc(SC3CCCCC3)c(OC)c2)nc2ccc(C)cn12	73.6*	25.4	2.4	21.3	13.5	36.2*	36.0	0.2	0.2
SMILES	TAAR1 antagonist	CHO parental Ca	TAAR1 ag	OX1R antag-1	OX1R antag-2	nonsel antag count	TAAR1 antag conf	Ga16 ag counter	TAAR1 ag counter
N#Cc1ccc(C(=O)N2CCCC(c3cc(C(=O)NCc4cccnc4)no3)C2)cc1 (stereo unspecified)	-6.1	.	2.6	.	.	.	.	.	.
COC(=O)[C@]12C[C@H](CC(=O)NCc3cccc(C(F)(F)F)c3)C(=O)N(Cc3ccc4c(c3)OCO4)C1=C[C@H](C(C)(C)C)O[C@@H]2C	-10.6	.	0.0	.	.	.	.	.	.
O=C(c1ccc(N2CCN(C(=O)c3cccc(F)c3)CC2)cc1)c1cccc(F)c1	53.1*	-4.2	4.0	-8.9	4.2	23.7*	34.4	8.8	11.2
O=C1NC(=O)C2(CCCc3ccc(N(CCO)CCO)cc32)N1 (stereo unspecified)	5.4	.	0.4	.	.	.	.	.	.
Cc1cc(N2CCOCC2)ccc1/C=C1/SC(=O)NC1=O	-27.4	0.7	3.7	-4.4	34.0	.	.	.	.
Clc1cccc(-c2nnc(SCc3nc4ccccc4[nH]3)n2Cc2ccco2)c1	7.1	-36.9	14.1	-25.3	46.5	.	.	.	.
C(=N\Nc1nc(Nc2ccccc2)nc(Nc2ccccc2)n1)/c1cccnc1	56.7*	-16.9	9.0	-22.3	29.9	25.2*	45.5	5.2	0.6
C[C@@H](C(=O)Nc1ccc2ccccc2c1)[C@@H]1C[C@@]1(C)[C@@H](NC(=O)c1cnccn1)c1ccccc1	-5.8	-20.4	0.8	-16.4	12.3	.	.	.	.
Cc1[nH]nc2c1C(c1ccc(Br)cc1)N(Cc1ccccc1)C2=O (stereo unspecified)	-15.5	.	3.2	.	.	.	.	.	.
Cc1nn(CCc2nn[nH]n2)c2nc(-c3ccc(C4CCCCC4)cc3)cc(C(F)(F)F)c12	79.7*	54.8*	7.8	32.6	11.3	89.3*	68.5*	5.5	2.8
CCCCNc1c(-c2ccc(OC)c(SC(C)CC)c2)nc2ccc(C)cn12 (stereo unspecified)	90.8*	93.8*	19.3	86.7*	60.3*	45.8*	57.8*	8.0	8.6
CCN(CC(=O)NCc1ccc(Cl)cc1)S(=O)(=O)c1ccc(NC(C)=O)cc1	77.7*	-14.6	19.1	-12.5	2.6	20.9	46.6	9.1	11.1
